In ChEMBL document CHEMBL4130355, “Development of a series of novel 4-anlinoquinazoline derivatives possessing quinazoline skeleton: Design, synthesis, EGFR kinase inhibitory efficacy, and evaluation of anticancer activities in vitro” (Eur J Med Chem, 2017):

Key:
HepG2 [1] = test: Antiproliferative activity against human HepG2 cells after 72 hrs by MTT assay; type: functional, cell-based; details: HepG2, 72 h
DU-145 = test: Antiproliferative activity against human DU145 cells after 72 hrs by MTT assay; type: functional, cell-based; details: DU-145, 72 h
MCF7 = test: Antiproliferative activity against human MCF7 cells after 72 hrs by MTT assay; type: functional, cell-based; details: MCF7, 72 h
A549 = test: Antiproliferative activity against human A549 cells after 72 hrs by MTT assay; type: functional, cell-based; details: A549, 72 h
SH-SY5Y = test: Antiproliferative activity against human SH-SY5Y cells after 72 hrs by MTT assay; type: functional, cell-based
HepG2 [2] = test: Cytotoxicity against human HepG2 cells at 5 uM after 48 hrs by LDH release assay (reference value: 100%); type: functional
Summary of the method: (§1)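 HepG2 seeded at 1.0 × 10^5 cells/well, grown 24 h at 37 °C in 5% CO2, then dosed for 48 h. LDH in supernatant read on plate reader per kit. Maximal release (100% cytotoxicity) came from lysis with 2% (V/V) lysate for 1 h at 37 °C; medium-only cells served as natural release. Triplicate, three independent runs.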

HepG2 [3] = test: Cytotoxicity against human HepG2 cells at 2.5 uM after 48 hrs by LDH release assay (reference value: 100%); type: functional
Summary of the method: (§2)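 LDH release. HepG2 cells at 1.0 × 10^5/well were incubated 24 h at 37 °C, then treated at 2.5–40 µM for 48 h. Cells lysed with 2% lysate for 1 h gave the full-release (100%) reference; medium-only cells were the low control. LDH in the supernatant was measured per kit. Triplicates, three independent repeats.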

HepG2 [4] = test: Cytotoxicity against human HepG2 cells at 10 uM after 48 hrs by LDH release assay (reference value: 100%); type: functional; summary of the method: as §2
HepG2 [5] = test: Cytotoxicity against human HepG2 cells at 20 uM after 48 hrs by LDH release assay (reference value: 100%); type: functional; summary of the method: as §2
HepG2 [6] = test: Cytotoxicity against human HepG2 cells at 40 uM after 48 hrs by LDH release assay (reference value: 100%); type: functional; summary of the method: as §1

| IC50 (HepG2 [1]) [µM] | IC50 (DU-145) [µM] | IC50 (MCF7) [µM] | IC50 (A549) [µM] | IC50 (SH-SY5Y) [µM] | SMILES | Activity (HepG2 [2]) [%] | Activity (HepG2 [3]) [%] | Activity (HepG2 [4]) [%] | Activity (HepG2 [5]) [%] | Activity (HepG2 [6]) [%] |
| --- | --- | --- | --- | --- | --- | --- | --- | --- | --- | --- |
| 13.8 | 46.5 | 71.1 | 48.8 | 13 | COc1cc2c(Nc3ccc(C#N)cc3)ncnc2cc1OCCCN1CCN(C)CC1 |  |  |  |  |  |
| 9.58 | 34.4 | 29.9 | 16 | 5.44 | CCN1CCN(CCCOc2cc3ncnc(Nc4ccc(C#N)cc4)c3cc2OC)CC1 |  |  |  |  |  |
| 13.7 | 18.2 | 19.9 | 18.7 | 6.27 | CCN1CCN(CCCOc2cc3ncnc(Nc4cccc(C#N)c4)c3cc2OC)CC1 |  |  |  |  |  |
| > 100 | > 100 | > 100 | > 100 | > 100 | COc1cc2c(Nc3ccc(C#N)cc3)ncnc2cc1OCCCN1CCc2ccccc2C1 |  |  |  |  |  |
| 0.77 | 98.2 | > 100 | 59.4 | > 100 | COc1cc2c(Nc3ccc(C#N)cc3)ncnc2cc1OCCCN1CCOCC1 |  |  |  |  |  |
| 59.4 | 68.9 | > 100 | 50.6 | > 100 | CCN(CC)CCCOc1cc2ncnc(Nc3ccc(C#N)cc3)c2cc1OC |  |  |  |  |  |
| 32.1 | 16.6 | 43.1 | 32.3 | 7.9 | COc1cc2c(Nc3ccc(C#N)cc3)ncnc2cc1OCCCN1CCC(C)CC1 |  |  |  |  |  |
| > 100 | > 100 | > 100 | > 100 | > 100 | COc1cc2c(Nc3ccc(C#N)cc3)ncnc2cc1OCCCN1CCCCC1CCO (stereo not given) |  |  |  |  |  |
| 45.2 | 17.4 | 41.4 | 29 | 83.7 | COc1cc2c(Nc3ccc(C#N)cc3)ncnc2cc1OCCCN(C)CCO |  |  |  |  |  |
| 29.5 | 29.1 | 44.8 | 37 | 11.2 | COc1cc2c(Nc3cccc(C#N)c3)ncnc2cc1OCCCN1CCCCC1 |  |  |  |  |  |
| 57.7 | 52.3 | 34.9 | 89.9 | 47.2 | CCOC(=O)C1CCN(CCCOc2cc3ncnc(Nc4ccc(C#N)cc4)c3cc2OC)CC1 |  |  |  |  |  |
| 61.8 | 53.2 | 35.1 | > 100 | 21.6 | COc1cc2c(Nc3ccc(C#N)cc3)ncnc2cc1OCCCN1CCC(CO)CC1 |  |  |  |  |  |
| > 100 | > 100 | > 100 | > 100 | > 100 | COc1cc2c(Nc3ccc(C#N)cc3)ncnc2cc1OCCCN(C)Cc1ccccc1 |  |  |  |  |  |
| 24.5 | 18.7 | 16.2 | 21.8 | 28.9 | COc1cc2c(Nc3ccccc3C#N)ncnc2cc1OCCCN1CCCC1 |  |  |  |  |  |
| 18.2 | 19.1 | 33.9 | 39.9 | 10.6 | COc1cc2c(Nc3cccc(C#N)c3)ncnc2cc1OCCCN1CCCC1 |  |  |  |  |  |
| 33.6 | 28.3 | 31 | 42.4 | 24.3 | COc1cc2c(Nc3ccc(C#N)cc3)ncnc2cc1OCCCN1CCC(N(C)C)CC1 |  |  |  |  |  |
| 14.2 | 15.3 | 15.2 | 14.7 | 13.4 | COc1cc2c(Nc3ccccc3C#N)ncnc2cc1OCCCN1CCCCC1 |  |  |  |  |  |

| IC50 (HepG2 [1]) [µM] | IC50 (DU-145) [µM] | IC50 (MCF7) [µM] | IC50 (A549) [µM] | IC50 (SH-SY5Y) [µM] | SMILES | Activity (HepG2 [2]) [%] | Activity (HepG2 [3]) [%] | Activity (HepG2 [4]) [%] | Activity (HepG2 [5]) [%] | Activity (HepG2 [6]) [%] |
| --- | --- | --- | --- | --- | --- | --- | --- | --- | --- | --- |
| 18.2 | 17.7 | 24.4 | 18.7 | 7.33 | COc1cc2c(Nc3cccc(C#N)c3)ncnc2cc1OCCCN1CCC(C)CC1 |  |  |  |  |  |
| 2.11 | 5.87 | 9.07 | 6.91 | 12.6 | CCN1CCN(CCCOc2cc3ncnc(Nc4ccccc4C#N)c3cc2OC)CC1 |  |  |  |  |  |
| > 100 | 35.2 | 45 | 60.5 | 34.9 | COc1cc2c(Nc3ccc(C#N)cc3)ncnc2cc1OCCCN(C)C |  |  |  |  |  |
| 18.3 | 12.1 | 23.1 | 27.7 | 6.89 | COc1cc2c(Nc3cccc(C#N)c3)ncnc2cc1OCCCN1CCN(C)CC1 |  |  |  |  |  |
| 20.9 | 14.4 | 16.2 | 21.8 | 8.08 | COc1cc2c(Nc3ccc(C#N)cc3)ncnc2cc1OCCCN1CCCC1 |  |  |  |  |  |
| 28.1 | 29.3 | 25.2 | 9.82 | 36.8 | COc1cc2c(Nc3ccc(C#N)cc3)ncnc2cc1OCCCN1CCN(CCO)CC1 |  |  |  |  |  |
| 12.6 | 22.9 | 22.9 | 25.4 | 31.6 | COc1cc2c(Nc3ccc(C#N)cc3)ncnc2cc1OCCCN1CCN(c2ccncc2)CC1 |  |  |  |  |  |
| 3.68 | 68.5 | 98.4 | 46.8 | > 100 | COc1cc2c(Nc3ccccc3C#N)ncnc2cc1OCCCN1CCOCC1 |  |  |  |  |  |
| 40.3 | 20.2 | 36.8 | 26.1 | 48.1 | COc1cc2c(Nc3ccc(C#N)cc3)ncnc2cc1OCCCN(CCO)CCO |  |  |  |  |  |
| 67.9 | 74.9 | > 100 | 29.9 | > 100 | COc1cc2c(Nc3ccc(C#N)cc3)ncnc2cc1OCCCN1CCC(O)CC1 |  |  |  |  |  |
| > 100 | > 100 | > 100 | 47.4 | > 100 | COc1cc2c(Nc3ccc(C#N)cc3)ncnc2cc1OCCCN(CCO)Cc1ccccc1 |  |  |  |  |  |
| 20.7 | 24.4 | 35.1 | 23.5 | 18.8 | COc1cc2c(Nc3ccc(C#N)cc3)ncnc2cc1OCCCN1CCCCC1 |  |  |  |  |  |
|  |  |  |  |  | COc1cc2ncnc(Nc3ccc(F)c(Cl)c3)c2cc1OCCCN1CCOCC1 [GEFITINIB] | 48.69 | 42.08 | 45.36 | 45.24 | 47.62 |
| 26.4 | 19.4 | 17.8 | 23.4 | 32.4 | COc1cc2c(Nc3ccccc3C#N)ncnc2cc1OCCCN1CCN(C)CC1 |  |  |  |  |  |
| 4.03 | 11.9 | 31.9 | 22.7 | 29 | COc1cc2c(Nc3ccccc3C#N)ncnc2cc1OCCCN1CCC(C)CC1 |  |  |  |  |  |
| 1.89 | 77.8 | > 100 | 65.5 | > 100 | COc1cc2c(Nc3cccc(C#N)c3)ncnc2cc1OCCCN1CCOCC1 |  |  |  |  |  |
| 8.84 | 15.6 | 19.6 | 30.7 | 9.81 | COc1cc2c(Nc3ccc(C#N)cc3)ncnc2cc1OCCCN1CCC(N2CCCCC2)CC1 |  |  |  |  |  |
